Test results published in ChEMBL document CHEMBL4196167, “Ansamycins with Antiproliferative and Antineuroinflammatory Activity from Moss-Soil-Derived Streptomyces cacaoi subsp. asoensis H2S5” (J Nat Prod, 2018).
The source made the active and inactive calls. The rule behind the calls is not given here.

Experiments:
[1] = tested on: BV-2; assay: Inhibition of LPS-induced nitric oxide production in mouse BV2 cells after 24 hrs by Griess assay; assay type: functional, cell-based; details: BV-2, 24 h
Procedure, shortened: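 BV-2 murine microglia in DMEM with 10% heat-inactivated FBS, seeded at 2 × 10^4/well and grown 24 h. Given compound at five concentrations with 1 μg/mL LPS (E. coli 0111:B4) for 24 h; quercetin reference. Supernatant nitrite measured by Griess reagents I and II at A540 against a sodium nitrite standard curve; IC50 as concentration halving NO.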

[2] = Cytotoxicity against LPS-induced mouse BV2 cells assessed as cell viability after 24 hrs by MTT assay; assay type: cell-based, BV-2; design: concentration or dose not given beside the values; details: read-out: Activity
Procedure, shortened: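 BV-2 cells seeded at 2 × 10^3 per 100 μL and grown 24 h, then given compound at various concentrations plus LPS for 24 h; DMSO alone as negative control. MTT (5 mg/mL stock, 10 μL) added for 4 h at 37 °C, lysed overnight in SDS/[…]/HCl buffer, absorbance 570 nm.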

[3] = tested on: PC-3; assay: Cytotoxicity against human PC3 cells after 72 hrs by sulforhodamine B assay; assay type: functional, cell-based; details: PC-3, 72 h
Procedure, shortened: (§1)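 SRB assay. Exponentially growing cells at 2.5 × 10^4 cells/mL attached, then given fresh medium with a range of concentrations for 72 h at 37 °C; four replicate wells; 0.1% DMSO negative control, doxorubicin reference. Fixed in cold 10% TCA 1 h at 4 °C, stained with 0.4% SRB, dye dissolved in 10 mM Tris, A560; viability relative to control; IC50 from dose–response curves.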

[4] = tested on: HepG2; assay: Cytotoxicity against human HepG2 cells after 72 hrs by sulforhodamine B assay; assay type: functional, cell-based; details: HepG2, 72 h; procedure, shortened: as §1
[5] = tested on: HepG2; assay: Induction of apoptosis in human HepG2 cells assessed as early apoptotic cells at 5 uM after 48 hrs by annexin-V-FITC/propidium iodide staining based flow cytometry (reference value: 0.33%); assay type: functional
[6] = tested on: HepG2; assay: Cell cycle arrest in human HepG2 cells assessed as accumulation at G1-phase at 1 uM after 24 hrs by propidium iodide staining based flow cytometry (reference value: 62.3%); assay type: functional
Procedure, shortened: (§2)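 HepG2 cells exposed 24 h to 0.5, 1.0 or 5.0 μM, with DMSO control; washed in cold PBS, fixed in ice-cold 95% ethanol at 4 °C for at least 2 h, then PI-stained 30 min at 37 °C. Cell-cycle phases read by flow cytometry on 10 000 cells per sample; three independent experiments.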

[7] = tested on: HepG2; assay: Induction of apoptosis in human HepG2 cells assessed as necrotic cells at 1 uM after 48 hrs by annexin-V-FITC/propidium iodide staining based flow cytometry (reference value: 1.82%); assay type: functional
[8] = tested on: HepG2; assay: Cell cycle arrest in human HepG2 cells assessed as accumulation at S-phase at 5 uM after 24 hrs by propidium iodide staining based flow cytometry (reference value: 25.5%); assay type: functional; procedure, shortened: as §2
[9] = tested on: HepG2; assay: Cell cycle arrest in human HepG2 cells assessed as accumulation at G2-phase at 5 uM after 24 hrs by propidium iodide staining based flow cytometry (reference value: 9.61%); assay type: functional; procedure, shortened: as §2
[10] = tested on: HepG2; assay: Induction of apoptosis in human HepG2 cells assessed as early apoptotic cells at 1 uM after 48 hrs by annexin-V-FITC/propidium iodide staining based flow cytometry (reference value: 0.33%); assay type: functional
[11] = tested on: HepG2; assay: Cell cycle arrest in human HepG2 cells assessed as accumulation at G2-phase at 1 uM after 24 hrs by propidium iodide staining based flow cytometry (reference value: 9.61%); assay type: functional; procedure, shortened: as §2
[12] = tested on: HepG2; assay: Induction of apoptosis in human HepG2 cells assessed as late apoptotic cells at 5 uM after 48 hrs by annexin-V-FITC/propidium iodide staining based flow cytometry (reference value: 0.51%); assay type: functional
[13] = tested on: HepG2; assay: Induction of apoptosis in human HepG2 cells assessed as necrotic cells at 5 uM after 48 hrs by annexin-V-FITC/propidium iodide staining based flow cytometry (reference value: 1.82%); assay type: functional
[14] = tested on: HepG2; assay: Induction of apoptosis in human HepG2 cells assessed as early apoptotic cells at 0.5 uM after 48 hrs by annexin-V-FITC/propidium iodide staining based flow cytometry (reference value: 0.33%); assay type: functional
[15] = tested on: HepG2; assay: Induction of apoptosis in human HepG2 cells assessed as late apoptotic cells at 1 uM after 48 hrs by annexin-V-FITC/propidium iodide staining based flow cytometry (reference value: 0.51%); assay type: functional
[16] = tested on: HepG2; assay: Induction of apoptosis in human HepG2 cells assessed as chromatin condensation at 5 to 10 uM after 48 hrs by Hoechst 33342 staining based fluorescence microscopic analysis; assay type: functional, cell-based
Procedure, shortened: (§3)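 1 × 10^6 HepG2 cells on coverslips treated 48 h at 1.0, 5.0 or 10 μM; DMSO control. Fixed 30 min in 4% paraformaldehyde, Hoechst 33342 stained 10 min at room temperature in the dark, PBS-washed, nuclear morphology viewed by fluorescence microscopy.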

[17] = tested on: HepG2; assay: Induction of apoptosis in human HepG2 cells assessed as late apoptotic cells at 0.5 uM after 48 hrs by annexin-V-FITC/propidium iodide staining based flow cytometry (reference value: 0.51%); assay type: functional
[18] = tested on: HepG2; assay: Induction of apoptosis in human HepG2 cells assessed as necrotic cells at 0.5 uM after 48 hrs by annexin-V-FITC/propidium iodide staining based flow cytometry (reference value: 1.82%); assay type: functional
[19] = tested on: HepG2; assay: Cell cycle arrest in human HepG2 cells assessed as accumulation at S-phase at 1 uM after 24 hrs by propidium iodide staining based flow cytometry (reference value: 25.5%); assay type: functional; procedure, shortened: as §2
[20] = tested on: HepG2; assay: Induction of apoptosis in human HepG2 cells assessed as cell shrinkage at 5 to 10 uM after 48 hrs by Hoechst 33342 staining based fluorescence microscopic analysis; assay type: functional; procedure, shortened: as §3
[21] = tested on: HepG2; assay: Cell cycle arrest in human HepG2 cells assessed as accumulation at G1-phase at 5 uM after 24 hrs by propidium iodide staining based flow cytometry (reference value: 62.3%); assay type: functional; procedure, shortened: as §2
[22] = tested on: HepG2; assay: Cell cycle arrest in human HepG2 cells assessed as accumulation at G2-phase at 0.5 uM after 24 hrs by propidium iodide staining based flow cytometry (reference value: 9.61%); assay type: functional; procedure, shortened: as §2
[23] = tested on: HepG2; assay: Cell cycle arrest in human HepG2 cells assessed as accumulation at G1-phase at 0.5 uM after 24 hrs by propidium iodide staining based flow cytometry (reference value: 62.3%); assay type: functional; procedure, shortened: as §2
[24] = tested on: HepG2; assay: Cell cycle arrest in human HepG2 cells assessed as accumulation at S-phase at 0.5 uM after 24 hrs by propidium iodide staining based flow cytometry (reference value: 25.5%); assay type: functional; procedure, shortened: as §2

Compound | IC50 [1] | viability at 24 h [2] | IC50 [3] | IC50 [4] | also measured
O=c1c(O)c(-c2ccc(O)c(O)c2)oc2cc(O)cc(O)c12 [QUERCETIN] | 2.4 µM | 99.2% | – | – | –
COc1cccc2c1C(=O)c1c(O)c3c(c(O)c1C2=O)C[C@@](O)(C(=O)CO)C[C@@H]3O[C@H]1C[C@H](N)[C@H](O)[C@H](C)O1 [DOXORUBICIN] | – | – | 0.8 µM | 0.7 µM | –
CC.CO[C@H]1/C=C/C=C/C=C/C[C@H](O)[C@H](C)[C@@H](OC(=O)[C@@H](C)NC(=O)CC(C)C)/C(C)=C\CCc2cc(O)cc(c2)NC(=O)C1 | 8.3 µM | 83.1% | 11.9 µM | 20.5 µM | –
CCCC(=O)N[C@H](C)C(=O)O[C@H]1C/C=C/C=C/C=C/[C@H](OC)CC(=O)Nc2cc(O)cc(c2)CC/C=C(/C)[C@H](O)[C@H]1C | 1.7 µM | 96% | 4.5 µM | 3 µM | –
CO[C@H]1/C=C/C=C/C=C/C[C@H](OC(=O)[C@@H](C)NC(=O)C(C)C)[C@H](C)[C@@H](O)/C(C)=C\CCc2cc(O)cc(c2)NC(=O)C1 | 2.9 µM | 85.4% | 4.4 µM | 0.4 µM | –

Second part, led by results:

IC50 [1] | Compound | viability at 24 h [2] | IC50 [3] | IC50 [4] | also measured
0.48 µM | CCC(C)C(=O)N[C@H](C)C(=O)O[C@H]1C/C=C/C=C/C=C/[C@H](OC)CC(=O)Nc2cc(O)cc(c2)CC/C=C(/C)[C@H](O)[C@H]1C (some centres undefined) | 76.3% | 2.6 µM | 0.5 µM | –
0.3 µM | CO[C@H]1/C=C/C=C/C=C/C[C@H](O)[C@H](C)[C@@H](OC(=O)[C@@H](C)NC(=O)C2CCCCC2)/C(C)=C\CCc2cc(O)cc(c2)NC(=O)C1 | 93.1% | 10.2 µM | 17.6 µM | –
0.09 µM | CO[C@H]1/C=C/C=C/C=C/C[C@H](OC(=O)[C@@H](C)NC(=O)CCCC(C)C)[C@H](C)[C@@H](O)/C(C)=C\CCc2cc(O)cc(c2)NC(=O)C1 | 83.8% | 2.7 µM | 0.1 µM | Activity [5]: 17.63%; Activity [6]: 37.1%; Activity [7]: 2.1%; Activity [8]: 38.6%; Activity [9]: 12.6%; Activity [10]: 9.53%; Activity [11]: 12.4%; Activity [12]: 5.67%; Activity [13]: 3.66%; Activity [14]: 5.11%; Activity [15]: 1.66%; Activity [16]: Active; Activity [17]: 1.25%; Activity [18]: 1.98%; Activity [19]: 34.5%; Activity [20]: Active; Activity [21]: 42.4%; Activity [22]: 14.2%; Activity [23]: 59.1%; Activity [24]: 24.7%
0.18 µM | CO[C@H]1/C=C/C=C/C=C/C[C@H](OC(=O)[C@@H](C)NC(=O)CCC(C)C)[C@H](C)[C@@H](O)/C(C)=C\CCc2cc(O)cc(c2)NC(=O)C1 | 82.5% | 4.2 µM | 0.2 µM | –
0.03 µM | CO[C@H]1/C=C/C=C/C=C/C[C@H](OC(=O)[C@@H](C)NC(=O)C2=CCCCC2)[C@H](C)[C@@H](O)/C(C)=C\CCc2cc(O)cc(c2)NC(=O)C1 | 94.3% | 0.7 µM | 0.2 µM | –
0.02 µM | CO[C@H]1/C=C/C=C/C=C/C[C@H](OC(=O)[C@@H](C)NC(=O)C2CCCCC2)[C@H](C)[C@@H](O)/C(C)=C\CCc2cc(O)cc(c2)NC(=O)C1 [TRIENOMYCIN A] | 95.2% | 0.4 µM | 0.2 µM | –
1.1 µM | CO[C@H]1/C=C/C=C/C=C/C[C@H](OC(=O)[C@@H](C)NC(=O)CC(C)C)[C@H](C)[C@@H](O)/C(C)=C\CCc2cc(O)cc(c2)NC(=O)C1 | 92.7% | 4.5 µM | 1 µM | –
